The source of these data is paper PMC8103725 (FASEB BioAdvances, 2021).

For series [1], the target named is HEG1–KRIT1 interaction (EGFP‐KRIT1 FERM domain binding to HEG1 cytoplasmic tail on beads) (Homo sapiens, UniProt O00522). As to the kind of experiment: Flow cytometry bead assay for the HEG1–KRIT1 FERM domain interaction. The conditions noted are these: for inhibition of the HEG1–KRIT1 interaction: result in words. On the technique in general: Flow cytometry measures light scatter and fluorescence of single cells or particles in a stream.

In series [2] the test system is hCMEC/D3 cells. The series is described as follows: Western blot of pAkt‐S473 and total Akt in hCMEC/D3 cells. It counts as cell-based, human. The conditions noted are these: for effect on Akt phosphorylation induced by HKi2: with HKi2 50 μM, MK‐2206 20 μM, LY294002 10 μM. Summed up: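 hCMEC/D3 cells were treated with 50 μM test compound or DMSO and washed twice in ice‑cold HBSS. They were lysed in RIPA (50 mM Tris pH 7.5, 150 mM NaCl, 1% NP‑40, 0.5% deoxycholate, 0.1% SDS, 2 mM EDTA, 50 mM NaF) with protease/phosphatase inhibitors and 1 mM Na3VO4. Lysates were spun at 20,000xg for 15 min at 4°C, resolved on 4–12% gels, and immunoblotted for phospho‑Akt Ser473 (1:250) and total Akt. Data are mean ± SEM.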
(A western blot detects proteins with antibodies after separation by electrophoresis.)

The next series has as its system HUVEC. As to the kind of experiment: Genome‐wide RNA sequencing of HUVEC. It is filed as cell-based, human. The following applies: same conditions as HKi2, vs vehicle; data not shown. The procedure, abridged:
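HUVEC (passages 4–7) were grown on fibronectin in complete EGM‑2 at 37°C, 5% CO2, then given 75 μM test compound or DMSO for 24 h. Only RNA with RIN >8 was used; 400 ng went into TruSeq stranded mRNA libraries. Libraries were sequenced on HiSeq2500 (SR100, 30 million reads), mapped to GRCh release 96 with Hisat2, and analysed for differential expression with EdgeR.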

Series [3] has as its system hCMEC/D3 cells. As to the kind of experiment: qPCR of KLF4 and KLF2 mRNA in hCMEC/D3 cells. It is filed as cell-based, human. The following applies: 50 μM, 4 h. Summed up:
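Test compound came from a 10 mM DMSO stock, rotated 30 min at RT before use. hCMEC/D3 cells (passages 30–37, collagen‑coated, EGM‑2 MV, 37°C/5% CO2) were treated at the indicated doses (12 h dose–response) or over a time course, versus DMSO. RNA was extracted with TRIzol, and 1 µg was reverse‑transcribed with SuperScript III. qPCR used actin normalization and 2−ΔΔCT. Results are relative to vehicle ± SEM: n=3 t test, or n=4 one‑way ANOVA.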

Series [4] deals with hCMEC/D3 cells. The series is described as follows: Propidium iodide staining, cell viability. It is filed as cell-based, human. The following applies: 50 μM, 24 h, vs vehicle. Summed up: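 hCMEC/D3 cells were treated with test compound or the same DMSO concentration, then resuspended in PBS with 1% BSA and stained with propidium iodide. Samples were analysed by flow cytometry, counting PI‑positive cells as dead. Results are percentage viable cells ± SEM, n=3, one‑way ANOVA.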

Series [5] deals with klf2a expression in arterial and venous endothelium. As to the kind of experiment: Zebrafish klf2a reporter Tg. The following applies: 4 μM, 4 h from 26 hpf. It is filed as in vivo. Summed up:
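Tg(klf2a:H2B‑EGFP);Tg(kdrl:mCherry) embryos were exposed to test compound dissolved in fish egg water. At 30 hpf they were paralysed with tricaine and imaged by confocal microscopy. Nuclear EGFP intensity in vasculature was measured on nuclei outlined through Z, seven nuclei per embryo. Each experiment used two treated and two control embryos; two independent experiments were analysed.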

Series [6] relates to PARD3 binding to HEG1 cytoplasmic tail. As to the kind of experiment: PARD3 pulldown assay with HEG1 matrix. Also noted: species or system human. The following applies: HUVEC lysates, 35 μM compound. Summed up:
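Clarified lysate (600 μg) was rotated overnight at 4°C with 20 μL neutravidin agarose carrying HEG1 wild‑type (1274–1381) or ΔYF (1274–1379) tail. Incubations contained DMSO, 35 μM test compound or 35 μM 2‑hydroxy‑1‑naphthoic acid. After three washes, bound PARD3 was detected by SDS–PAGE immunoblot with rabbit polyclonal anti‑PARD3.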

Series [7] can be described thus: Aqueous solubility in assay buffer. The following applies: assay buffer conditions. It counts as physicochemical.

Chain of HEG1–KRIT1 interaction (EGFP‐KRIT1 FERM domain binding to HEG1 cytoplasmic tail on beads) (O00522 417-736): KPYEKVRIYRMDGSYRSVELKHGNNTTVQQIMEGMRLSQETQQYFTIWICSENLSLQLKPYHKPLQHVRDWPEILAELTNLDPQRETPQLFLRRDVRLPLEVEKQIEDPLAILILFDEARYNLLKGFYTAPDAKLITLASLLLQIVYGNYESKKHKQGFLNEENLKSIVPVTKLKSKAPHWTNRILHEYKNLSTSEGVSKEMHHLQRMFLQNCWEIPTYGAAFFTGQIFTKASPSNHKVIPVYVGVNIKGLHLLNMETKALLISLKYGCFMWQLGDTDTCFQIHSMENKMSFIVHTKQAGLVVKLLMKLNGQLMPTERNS

With `O=Cc1cc(-c2ccccc2)ccc1O` [Compound 6], the “inhibition of the HEG1–KRIT1 interaction” value in series [1] is “moderate inhibition activity”.

`O=Cc1nccc2ccccc12` [Compound 8]: the “inhibition of the HEG1–KRIT1 interaction” value in series [1] is listed as “no inhibition”.

For `O=C(O)c1c(O)ccc2ccccc12` [Compound 9, 2‐hydroxy‐1‐naphthoic acid], the “Akt phosphorylation (pAkt‐S473)” value with hCMEC/D3 cells [2] (50 μM, 4 h) is “did not elevate Akt activity”. In the series with HUVEC, the “effects on HUVECs gene expression by RNA‐Seq” value is listed as “no significant effects”. In the series with hCMEC/D3 cells [3], the “KLF2 mRNA levels” value is on record as “did not elevate” and the “KLF4 mRNA levels” value was “did not elevate”. Besides, the cell viability result in the series on hCMEC/D3 cells [4] was “no statistical difference”. In addition, the “nuclear EGFP (klf2a reporter) in arterial and venous endothelium” value in series [5] is on record as “no effects”. Also, the “PARD3 binding to HEG1” value in series [6] is given as “no effects”. Moreover, in series [1], the “inhibition of the HEG1–KRIT1 interaction” value is recorded as “does not block KRIT1 binding to HEG1”.

What is called IC50 is the concentration at which inhibition is half-maximal. Lower therefore signals greater potency. Consider `CC(NC(=O)c1ccccc1/N=C/c1c(O)ccc2ccccc12)c1ccccc1` (centres unmarked) [HKi1, Sirtinol], for which the aqueous solubility result in series [7] is “poor solubility”. In series [1] (IC50, competition, 70 nM EGFP‐KRIT1 FERM domain, 150 nM HEG1 on the beads), this compound showed an IC50 of roughly 10 µM.

For the compound `O=c1cc(N2CCOCC2)oc2c(-c3ccccc3)cccc12` [LY294002], the “effect on Akt phosphorylation induced by HKi2” value in the series with hCMEC/D3 cells [2] is listed as “prevented an increase in Akt signaling”.

Take `NC1(c2ccc(-c3nc4ccn5c(=O)[nH]nc5c4cc3-c3ccccc3)cc2)CCC1` [MK‐2206]: in the series on hCMEC/D3 cells [2], the “effect on Akt phosphorylation induced by HKi2” value was “prevent the increase in Akt phosphorylation”.
